The entries come from a sample that favours hits as a whole.
XiGFP reactiv: activators of inactive X chromosome reactivation, primary screen, imaging, XiGFP fibroblasts, GFP high-content imaging, set 2; activation, % at 7.58 µM; actives 0.055% (n = 360,000); XiGFP mouse fibroblasts, % GFP-positive cells imaging, 3 d; cells co-treated with 5-aza-dC sensitizer; scaled so ellipticine positive control = 100%;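 active means mean normalized replicate activation at least 10% and every replicate at or above 10%; inconclusive means only one of the two criteria met; inactive means mean below 10% and not all replicates reach 10%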;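 further: 0% = median of on-plate neutral control wells and 100% = ellipticine 6 µM median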
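Schedule: 3 d treatment, 15 min room-temperature fixation; system: 68-5-11 XiGFP fibroblast line; buffer or medium: DMEM plus 5-aza-dC sensitizer; control set: ellipticine 6 µM positive control; compound: one concentration, pinned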
Myeloid diff MLP: induction of myeloid progenitor differentiation, primary screen, cell-based, flow cytometry, MLPCN library; calls only at 10 µM; actives 1% (n = 360,000); ER-HoxA9 myeloid progenitors, lysozyme-GFP differentiation; AID 624256, 2012;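 active means normalized GFP-positive differentiation at or above the plate's own cutoff, the solvent-only control mean plus 3 SD; inconclusive means no clear call, values can overlap the other calls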;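 further: cells exposed to compound for four days before flow analysis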
ABCB6 inh MLPCN: ABCB6 transporter inhibitors, primary screen, K562-ABCB6 cells, flow cytometry, MLPCN library; ATP-binding cassette sub-family B member 6 (Homo sapiens), Q9NP58; actives 0.19% (n = 360,000); K562-ABCB6 porphyrin accumulation, 1 h; active compounds read low; fluorescence ratio to DMSO, % at 10 µM;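 active means fluorescence ratio to DMSO below 75%, the collection mean minus 3 SD; inconclusive means too few cells collected in the well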;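 further: signal is porphyrin accumulated inside mitochondria; 100% equals median channel fluorescence of DMSO control wells; lower ratio means ABCB6 inhibition with less porphyrin fluorescence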
Target sequence (Q9NP58 whole entry, looked up): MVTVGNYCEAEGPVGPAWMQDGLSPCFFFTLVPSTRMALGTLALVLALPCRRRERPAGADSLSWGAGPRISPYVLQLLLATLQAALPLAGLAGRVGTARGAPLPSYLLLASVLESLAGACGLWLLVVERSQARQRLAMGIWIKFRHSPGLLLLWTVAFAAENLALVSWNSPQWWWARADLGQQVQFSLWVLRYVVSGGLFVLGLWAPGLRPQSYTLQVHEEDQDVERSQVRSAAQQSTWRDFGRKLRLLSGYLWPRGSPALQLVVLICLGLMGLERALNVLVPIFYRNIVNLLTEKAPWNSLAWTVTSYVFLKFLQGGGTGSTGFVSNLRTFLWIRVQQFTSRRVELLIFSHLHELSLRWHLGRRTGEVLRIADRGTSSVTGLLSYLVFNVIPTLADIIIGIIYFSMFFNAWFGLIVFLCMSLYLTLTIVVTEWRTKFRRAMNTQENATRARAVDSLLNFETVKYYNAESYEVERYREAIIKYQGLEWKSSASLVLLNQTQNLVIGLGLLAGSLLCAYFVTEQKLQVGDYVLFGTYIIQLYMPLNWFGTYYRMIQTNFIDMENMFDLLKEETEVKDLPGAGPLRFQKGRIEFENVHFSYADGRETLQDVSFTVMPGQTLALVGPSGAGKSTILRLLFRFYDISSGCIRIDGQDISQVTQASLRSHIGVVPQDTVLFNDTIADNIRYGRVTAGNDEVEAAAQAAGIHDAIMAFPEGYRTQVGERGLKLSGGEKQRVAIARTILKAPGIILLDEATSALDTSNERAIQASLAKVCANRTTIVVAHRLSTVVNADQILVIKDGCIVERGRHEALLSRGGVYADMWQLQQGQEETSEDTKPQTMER
* marks the source's active call; other numbers are inactive results; i = inactive; ? = inconclusive; nt = no result given; + = active, no number.

SMILES	XiGFP reactiv	Myeloid diff MLP	ABCB6 inh MLPCN
COCC(=O)Nc1ccc2c(c1)C(=O)N(C)C[C@@H](OC)[C@H](C)CN(Cc1cccc(F)c1)[C@H](C)CO2	0	nt	nt
CC(C)=CC(=O)Nc1nc2ccc([N+](=O)[O-])cc2s1	0	+	105
CCC(=O)Nc1ccc2c(c1)OC[C@H](C)N(Cc1ccccn1)C[C@@H](C)[C@H](OC)CN(C)C2=O	0	nt	nt
CCC(=O)Nc1ccc2c(c1)OC[C@@H](C)N(CCc1ccccc1)C[C@H](C)[C@H](OC)CN(C)C2=O	0	nt	nt
c1ccc(-c2cn(-c3ccccc3)c3[n+]2CCS3)cc1	0	+	98
CC(=O)Nc1ccc(NC(=O)C2(C)Cc3c(-c4cccc(C(F)(F)F)c4)ccnc3O2)cc1 (stereo not given)	0	i	98
CCCN(C)C[C@H]1Oc2cc(C#Cc3ccc(F)cc3)ccc2S(=O)(=O)N([C@@H](C)CO)C[C@H]1C	-1	nt	nt
Cc1cccn2c(=O)c3cc(C(N)=S)c(=N)n(CCCOC(C)C)c3nc12	nt	+	105
COC(=O)c1ccc(NC(=O)c2cc(-c3ccncc3)nc3ccccc23)cc1	1	i	108
COc1ccc(/C=C2\SC(=S)N(CCC(=O)N3CCCCC3)C2=O)cc1	0	+	91
CCCNC(=O)N1CC(=O)N2[C@@H](CO)[C@H](c3ccc(-c4cccc(C)c4)cc3)[C@@H]2C1	0	nt	nt
O=C(CCN1CCCCC1)NCC[C@@H]1CC[C@@H](NC(=O)C2CCCCC2)[C@H](CO)O1	0	nt	nt
COc1ccc(-c2ccc([C@@H]3[C@@H](C#N)N(C(=O)NC4CCCC4)[C@H]3CO)cc2)cc1	0	nt	nt
O=C(COc1ccccc1)Nc1nc2cc3c(cc2s1)OCO3	0	i	99
COc1ccc(/C=C/CN2CCN(CCc3ccccc3)C(CCO)C2)cc1 (stereo not given)	0	+	96
CO[C@H](CN(C)C(=O)C1CCOCC1)[C@@H](C)CN(C(=O)Nc1ccc(F)cc1)[C@H](C)CO	0	nt	nt
COc1ccc(C2C(C(=O)c3ccco3)=C(O)C(=O)N2CCc2ccccc2)cc1OC (stereo not given)	nt	+	89
CN(C(=O)CN1CCCCCC1)c1c(N)n(Cc2ccccc2)c(=O)[nH]c1=O	0	i	98
C[C@H]1CN([C@@H](C)CO)C(=O)c2cccc(NC(=O)c3ccncc3)c2O[C@@H]1CN(C)S(=O)(=O)c1ccc(F)cc1	0	nt	nt
COc1ccc(C#Cc2cnc3c(c2)C(=O)N([C@H](C)CO)C[C@H](C)[C@H](CN(C)C)O3)cc1	-1	nt	nt
C[C@@H]1CCCCO[C@H](CN(C)Cc2ccccc2)[C@H](C)CN([C@H](C)CO)C(=O)c2cc(NC(=O)Nc3cccc4ccccc34)ccc2O1	0	nt	nt
O=c1[nH]c2ccccc2nc1Cc1ccccc1	nt	i	101
CCC(=O)N[C@@H]1C=C[C@H](CC(=O)NCc2ccccc2F)O[C@@H]1CO	0	nt	nt
CC(=O)Nc1cccc(-c2ccnc3c2CC(C)(C(=O)NCCC(F)(F)F)O3)c1 (stereo not given)	0	+	144
COCc1cn(CC[C@@H]2CC[C@H](NC(=O)Cc3cccnc3)[C@@H](CO)O2)nn1	1	nt	nt
SMILES	XiGFP reactiv	Myeloid diff MLP	ABCB6 inh MLPCN
O=C(C[C@H]1CC[C@H](NC(=O)NC2CCCCC2)[C@H](CO)O1)NCc1ccccc1	0	nt	nt
CCCCC/C=C\C/C=C\C/C=C\CCCCC(=O)O	0	+	98
CN(C)c1ccc(/C=C/c2ccncc2)cc1	nt	+	161
O=C1c2ccccc2-n2c1nc1ccccc1c2=O	nt	+	111
CCOc1ccc(C(Nc2cccnc2)c2cc(Cl)c3cccnc3c2O)cc1 (stereo not given)	0	+	101
Cc1cccc(-n2ncc3c(NCc4ccccc4)ncnc32)c1	0	+	99
O=C(C[C@H]1CC[C@@H](NS(=O)(=O)c2cccc(F)c2)[C@H](CO)O1)NCc1ccc2c(c1)OCO2	0	nt	nt
COCC#Cc1ccc2c(c1)O[C@H](CN(C)S(=O)(=O)c1ccc(F)cc1)[C@@H](C)CN([C@@H](C)CO)S2(=O)=O	-1	nt	nt
COc1ccc(N(CC(=O)Nc2ccccc2OC)S(=O)(=O)c2ccc(NC(C)=O)cc2)cc1	0	+	99
C[C@H](CO)N1C[C@H](C)[C@H](CN(C)C(=O)Nc2ccc(F)cc2)Oc2ccc(NC(=O)C3CC3)cc2C1=O	0	nt	nt
O=C1NC(=S)N/C1=C\c1ccccc1OCc1ccc(C(=O)O)cc1	0	i	101
C=Cc1cnc([N+](=O)[O-])n1C	88*	i	99
OCCCn1c(CCNc2nc(-c3ccc(Cl)cc3)cs2)nc2cc(C(F)(F)F)ccc21	0	i	99
O=C(NC(=S)NCCN1CCOCC1)c1ccccc1	0	i	99
O=C(CCS(=O)(=O)c1ccc(F)cc1)Nc1ccc(N2CCN(Cc3ccccc3)CC2)cc1	0	i	98
CCC(=O)N1[C@H](CO)[C@H](c2ccc(-c3ccccc3OC)cc2)[C@@H]1CNC(C)=O	0	nt	nt
Cc1ccc(C(=O)N/C(=C\c2ccc(-c3ccc(Br)cc3)o2)C(=O)NCCCN(C)C)cc1	3	+	103
O=C(NC1CCCc2ccccc21)c1n[nH]c(=O)c2ccccc12 (stereo not given)	0	+	97
COCC(=O)N(C)C[C@@H]1Oc2cc(-c3ccncc3)ccc2S(=O)(=O)N([C@H](C)CO)C[C@@H]1C	-1	nt	nt
CCCC(=O)Nc1ccc2c(c1)OC[C@@H](C)N(C(=O)c1ccncc1)C[C@H](C)[C@@H](OC)CN(C)C2=O	0	nt	nt
O=C(C[C@H]1C=C[C@H](NC(=O)Nc2ccccc2)[C@H](CO)O1)NCc1cccc(F)c1	0	nt	nt
COCC(=O)Nc1ccc2c(c1)[C@@H]1C[C@H](CC(=O)NCc3ccccc3F)O[C@H](CO)[C@@H]1O2	0	nt	nt
CCOc1ccc(-c2nnc(-c3ccccc3)n2-c2ccccc2)cc1	nt	i	96
O=C(NC1Cc2ccccc2C1)[C@H]1[C@H](CO)[C@H]2Cn3c(cccc3=O)[C@@H]1N2Cc1ccccc1F	4	nt	nt
COc1ccc2c3c([nH]c2c1)[C@@H](CO)N(C(=O)C1CCOCC1)CC31CN(Cc2cccc(F)c2)C1	0	nt	nt
C[C@H]1CN(C)C(=O)Cc2ccccc2O[C@@H]1CN(C)C(=O)OC(C)(C)C	0	nt	nt
CCOc1ccc(-n2c(SCC(=O)Nc3ccc(CC)cc3)nc3n[nH]c(C)c3c2=N)cc1	0	+	227
